Reference: ChEMBL document CHEMBL2073777, “Characterization of ochratoxin A transport by human organic anion transporters” (Life Sci, 2001)

Experiments:
Format in all cases: functional, cell-based
[1] = target: T1, Solute carrier family 22 member 6 (Homo sapiens, UniProt Q4U2R8); assay: TP_TRANSPORTER: inhibition of Ochratoxin A uptake (OTA: 1 uM, Aspartame: 200 uM) in OAT1-expressing S2 cells; conditions: s2, 200 µM
T1 sequence (Q4U2R8 whole entry): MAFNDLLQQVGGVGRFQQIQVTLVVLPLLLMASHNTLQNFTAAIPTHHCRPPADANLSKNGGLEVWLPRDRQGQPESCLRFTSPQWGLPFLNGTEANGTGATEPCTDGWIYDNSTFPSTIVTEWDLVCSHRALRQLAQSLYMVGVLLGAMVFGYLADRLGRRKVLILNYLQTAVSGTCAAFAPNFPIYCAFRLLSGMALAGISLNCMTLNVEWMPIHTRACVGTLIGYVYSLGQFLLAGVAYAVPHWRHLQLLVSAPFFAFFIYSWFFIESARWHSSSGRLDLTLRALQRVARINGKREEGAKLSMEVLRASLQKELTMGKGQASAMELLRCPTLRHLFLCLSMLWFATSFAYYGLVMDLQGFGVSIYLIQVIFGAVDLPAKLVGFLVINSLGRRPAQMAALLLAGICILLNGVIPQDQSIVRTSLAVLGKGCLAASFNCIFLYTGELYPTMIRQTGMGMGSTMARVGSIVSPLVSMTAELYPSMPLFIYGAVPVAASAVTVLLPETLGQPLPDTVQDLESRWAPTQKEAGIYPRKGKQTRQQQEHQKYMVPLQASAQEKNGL
In short: (§1)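 Mouse proximal tubule second-segment (S2) cells stably expressing human OAT1 or OAT3. Uptake of [³H]-labelled ochratoxin A was measured with and without added OAT substrates as inhibitors.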

[2] = target: T2, Organic anion transporter 3 (Homo sapiens, UniProt Q8TCC7); assay: TP_TRANSPORTER: inhibition of Ochratoxin A uptake (OTA: 1 uM, Aspartame: 200 uM) in OAT3-expressing S2 cells; conditions: s2, 200 µM; in short: as §1
T2 sequence (Q8TCC7 whole entry): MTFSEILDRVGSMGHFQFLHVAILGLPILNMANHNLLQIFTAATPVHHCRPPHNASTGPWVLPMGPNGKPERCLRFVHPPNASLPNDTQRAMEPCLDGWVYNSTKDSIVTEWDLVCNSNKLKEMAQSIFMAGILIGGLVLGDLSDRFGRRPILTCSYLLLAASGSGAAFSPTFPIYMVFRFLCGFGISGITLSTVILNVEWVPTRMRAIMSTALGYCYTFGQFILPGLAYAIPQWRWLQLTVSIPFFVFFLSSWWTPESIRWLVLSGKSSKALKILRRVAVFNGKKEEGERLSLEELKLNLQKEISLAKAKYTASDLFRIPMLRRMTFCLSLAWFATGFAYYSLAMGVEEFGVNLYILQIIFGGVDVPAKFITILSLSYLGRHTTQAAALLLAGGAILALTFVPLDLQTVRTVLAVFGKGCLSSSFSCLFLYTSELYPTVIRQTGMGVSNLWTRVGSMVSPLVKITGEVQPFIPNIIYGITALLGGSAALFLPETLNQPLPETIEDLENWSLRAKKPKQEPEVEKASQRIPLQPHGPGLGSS

[3] = target: T3, OAT3 (Organic anion transporter 3) (Homo sapiens, UniProt Q8TCC7); assay: TP_TRANSPORTER: uptake in OAT3-expressing S2 cells; conditions: mouse, S2 cells that express OAT3
T3 sequence (Q8TCC7 whole entry): T2 sequence (Q8TCC7 whole entry)
In short: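 S2 proximal tubule cells from mice stably expressing human OAT3. [³H]-ochratoxin A uptake was followed over time and concentration, and the apparent Km was taken from the saturable uptake.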

[4] = target: T2, Organic anion transporter 3; assay: TP_TRANSPORTER: inhibition of Ochratoxin A uptake in OAT3-expressing S2 cells
[5] = target: T2, Organic anion transporter 3; assay: TP_TRANSPORTER: inhibition of Ochratoxin A uptake (OTA: 1 uM, Indomethacin: 200 uM) in OAT3-expressing S2 cells; conditions: mouse, s2, 200 µM; in short: as §1
[6] = target: T1, Solute carrier family 22 member 6; assay: TP_TRANSPORTER: inhibition of Ochratoxin A uptake (OTA: 1 uM, Indomethacin: 200 uM) in OAT1-expressing S2 cells; conditions: mouse, s2, 200 µM; in short: as §1
[7] = target: T2, Organic anion transporter 3; assay: TP_TRANSPORTER: inhibition of Ochratoxin A uptake (OTA: 1 uM, PCG: 200 uM) in OAT3-expressing S2 cells; conditions: mouse, s2, 200 µM; in short: as §1

COC(=O)[C@H](Cc1ccccc1)NC(=O)[C@@H](N)CC(=O)O
Activity [1]: is not an inhibitor [-] | Activity [2]: is not an inhibitor [-]

C[C@@H]1Cc2c(Cl)cc(C(=O)N[C@@H](Cc3ccccc3)C(=O)O)c(O)c2C(=O)O1 [3R14S-OCHRATOXIN A]
Km [3]: 0.75 µM

CC1=C2C(=CO[C@H](C)[C@H]2C)C(O)=C(C(=O)O)C1=O [CITRININ]
Ki [4]: 15.4 µM

COc1ccc2c(c1)c(CC(=O)O)c(C)n2C(=O)c1ccc(Cl)cc1 [INDOMETHACIN]
Activity [5]: inhibitor [(at a rough estimate) 15 % of control] | Activity [6]: inhibitor [(at a rough estimate) 25 % of control]

CCCCCCCC(=O)O [OCTANOIC ACID]
Ki [4]: 8.6 µM

CC1(C)S[C@@H]2[C@H](NC(=O)Cc3ccccc3)C(=O)N2[C@H]1C(=O)O [PENICILLIN G]
Activity [7]: inhibitor [(at a rough estimate) 35 % of control]

CN1C(C(=O)Nc2ccccn2)=C(O)c2ccccc2S1(=O)=O [PIROXICAM]
Ki [4]: 4.88 µM
